Reference: ChEMBL document CHEMBL4673255, “Acylated 1H-1,2,4-Triazol-5-amines Targeting Human Coagulation Factor XIIa and Thrombin: Conventional and Microscale Synthesis, Anticoagulant Properties, and Mechanism of Action” (J Med Chem, 2020)
The source made the active and inactive calls. The calls are words filed in the database; no cut-off is given here.

Experiments:
[1] = target: T1, Coagulation factor XII (Homo sapiens) (UniProt P00748); assay: Binding affinity to human plasma coagulation factor XIIA assessed as compound-adduct formation by measuring change in molecular mass at molar ratio of 1:20 measured after 4 mins by SEC/ESI-TOF mass spectra analysis; type: cell-free
T1 sequence (whole entry): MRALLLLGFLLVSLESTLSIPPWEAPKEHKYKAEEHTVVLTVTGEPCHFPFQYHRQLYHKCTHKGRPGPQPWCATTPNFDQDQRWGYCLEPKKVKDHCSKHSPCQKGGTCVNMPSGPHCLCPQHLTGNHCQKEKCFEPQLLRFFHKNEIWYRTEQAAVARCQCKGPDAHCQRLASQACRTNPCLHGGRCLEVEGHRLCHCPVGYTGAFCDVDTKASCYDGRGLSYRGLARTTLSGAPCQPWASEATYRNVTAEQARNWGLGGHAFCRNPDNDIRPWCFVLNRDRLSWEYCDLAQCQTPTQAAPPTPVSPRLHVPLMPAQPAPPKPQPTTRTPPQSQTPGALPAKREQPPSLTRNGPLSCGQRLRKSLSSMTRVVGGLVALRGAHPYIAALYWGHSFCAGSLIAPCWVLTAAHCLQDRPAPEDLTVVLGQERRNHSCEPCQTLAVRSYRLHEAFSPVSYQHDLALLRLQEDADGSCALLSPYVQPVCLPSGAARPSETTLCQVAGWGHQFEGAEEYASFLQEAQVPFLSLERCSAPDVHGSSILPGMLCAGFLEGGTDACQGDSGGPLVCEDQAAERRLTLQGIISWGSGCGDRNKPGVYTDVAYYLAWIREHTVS
How it was run: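 β-FXIIa incubated with inhibitor at a 1:20 molar ratio, then size-exclusion chromatography coupled to ESI-MS to measure the mass of enzyme–inhibitor complexes. Further runs checked complex stability to probe reversibility.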

Plasma [2] = assay: Antiplatelet activity in […] assessed as inhibition of MDA-MB-231-induced platelet aggregation at 0.1 to 10 uM by light transmission aggregometry; type: functional; conditions: Homo sapiens, dose 0.1-10 µM
Homo sapiens = organism: Homo sapiens; assay: Selectivity index, ratio of IC50 for inhibition of human coagulation factor alpha-thrombin using Boc-Val-Pro-Arg-AMC as fluorogenic substrate to IC50 for inhibition of human coagulation factor XIIA using Boc-Gln-Gly-Arg-AMC as fluorogenic substrate incubated for 1 hr by fluorometric assay
Prothrombin [3] = target: T2, Prothrombin (Homo sapiens, UniProt P00734); assay: Inhibition of human coagulation factor alpha-thrombin using Boc-Val-Pro-Arg-AMC as fluorogenic substrate at 2 uM measured at 1 min interval for 1 hr by fluorometric assay relative to control
HepG2 = assay: Cytotoxicity against human HepG2 cells assessed as reduction in cell viability at 100 uM incubated for 48 hrs by alamar blue assay relative to control; type: cell-based; conditions: hepg2, 48 h
CCF-STTG1 = assay: Cytotoxicity against human CCF-STTG1 cells assessed as reduction in cell viability at 100 uM incubated for 48 hrs by alamar blue assay relative to control; type: cell-based; conditions: ccf-sttg1, 48 h
[4] = target: T1, Coagulation factor XII (Homo sapiens); assay: Inhibition of human coagulation factor XIIA in presence of Boc-Gln-Gly-Arg-AMC as fluorogenic substrate at 1 uM measured at 1 min interval for 1 hr by fluorometric assay relative to control
How it was run: (§1)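 Screening of crude microscale amide-coupling products. Conversion was measured by 1H NMR and product content normalised to 76 µmol/L in DMSO, then tested at 1 µM and 100 nM in the fluorogenic FXIIa or thrombin assay. A 0-conversion reaction served as blank. Percent inhibition is from triplicates.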

Blood [5] = assay: Anticoagulant activity in human blood assessed as increase in activated partial thromboplastin time at 300 uM incubated for 1 min by aPTT reagent based assay relative to control; type: functional
How it was run: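 Compounds were tested at 300 µM, and the increase was expressed relative to DMSO. The doubling concentration (EC2×) is the concentration prolonging aPTT twofold. At least triplicate, mean ± SD.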

Blood [6] = assay: Effect on blood coagulation in human blood assessed as increase in prothrombin time at 300 uM incubated for 3 mins followed by CaCl2 addition by PT reagent based assay relative to control; type: ADME, tissue-based; conditions: 0.05 h
How it was run: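 Clotting was started with PT reagent already containing CaCl2, prewarmed to 37 °C, and clotting time was recorded. Increase is given relative to DMSO; at least triplicate, mean ± SD.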

[7] = Inhibition of porcine trypsin using Z-Gly-Gly-Arg-AMC as fluorogenic substrate measured at 1 min interval for 1 hr by fluorometric assay; design: species or system Sus scrofa
Coagulation factor X [8] = target: T3, Coagulation factor X (Homo sapiens, UniProt P00742); assay: Inhibition of human coagulation factor Xa using Boc-Ile-Glu-Gly-Arg-AMC as fluorogenic substrate measured at 1 min interval for 1 hr by fluorometric assay
Coagulation factor XII = target: T4, Coagulation factor XII (Homo sapiens, UniProt P00748); assay: Inhibition of human coagulation factor XIIA using Boc-Gln-Gly-Arg-AMC as fluorogenic substrate measured at 1 min interval for 1 hr by fluorometric assay
T4 sequence (P00748 whole entry): T1 sequence (whole entry)

[9] = target: T1, Coagulation factor XII (Homo sapiens); assay: […] inhibition of human coagulation factor XIIA using Boc-Gln-Gly-Arg-AMC as fluorogenic substrate measured every 87 sec for 180 mins by time-dependent fluorescence assay
How it was run: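 Fluorescence (ex 355/em 460 nm) was read at once, every 87 s, for up to 180 min. IC50 was computed at each time point and plotted against time.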

Prothrombin [10] = target: T2, Prothrombin; assay: Inhibition of human coagulation factor alpha-thrombin at 33 uM using Boc-Val-Pro-Arg-AMC as fluorogenic substrate measured at 1 min interval for 1 hr by fluorometric assay relative to control
Prothrombin [11] = target: T2, Prothrombin; assay: Inhibition of human coagulation factor thrombin using Boc-Val-Pro-Arg-AMC as fluorogenic substrate at 100 nM measured at 1 min interval for 1 hr by fluorometric assay relative to control; how it was run: as §1
[12] = target: T1, Coagulation factor XII (Homo sapiens); assay: Inhibition of human coagulation factor XIIA using Boc-Gln-Gly-Arg-AMC as fluorogenic substrate at 100 nM measured at 1 min interval for 1 hr by fluorometric assay relative to control; how it was run: as §1
Prothrombin [13] = target: T2, Prothrombin; assay: Inhibition of human coagulation factor alpha-thrombin using Boc-Val-Pro-Arg-AMC as fluorogenic substrate measured at 1 min interval for 1 hr by fluorometric assay
Plasma [14] = assay: Anticoagulant activity in human platelet-rich plasma assessed as reduction in TF-induced thrombin generation by measuring endogenous thrombin potential at 100 uM preincubated for 15 mins followed by TF addition by Z-Gly-Gly-Arg-AMC substrate based calibrated automated thrombography (reference value: 1203 +/- 44 AU.min/L); type: functional; conditions: 0.25 h
How it was run: (§2)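 Tissue-factor-triggered homogeneous thrombin generation followed by fluorogenic substrate cleavage. Read-outs: clotting time (T1/2), peak amplitude (Amax, AU/L), time to peak (Tmax) and ETP (AU·min/L). DMSO and buffer served as controls. n = 3, mean ± SD.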

Plasma [15] = assay: Anticoagulant activity in human platelet-rich plasma assessed as reduction in TF-induced thrombin generation by measuring Tmax of clotting time at 100 uM preincubated for 15 mins followed by TF addition by Z-Gly-Gly-Arg-AMC substrate based calibrated automated thrombography (reference value: 8.1 +/- 0.6 min); type: functional, cell-free; how it was run: as §2
Plasma [16] = assay: Anticoagulant activity in human platelet-rich plasma assessed as reduction in TF-induced thrombin generation by measuring half life of clotting time at 100 uM preincubated for 15 mins followed by TF addition by Z-Gly-Gly-Arg-AMC substrate based calibrated automated thrombography (Rvb= 3 +/- 0.5 min); type: functional, cell-free; how it was run: as §2
Plasma [17] = assay: Anticoagulant activity in human platelet-rich plasma assessed as reduction in TF-induced thrombin generation by measuring amplitude of thrombin peak at 100 uM preincubated for 15 mins followed by TF addition by Z-Gly-Gly-Arg-AMC substrate based calibrated automated thrombography (reference value: 63 +/- 3.7 AU/L); type: functional; conditions: 0.25 h; how it was run: as §2
Coagulation factor XI = Coagulation factor XI (Homo sapiens, UniProt P03951); assay: Inhibition of human coagulation factor XIA using Mes-dArg-Pro-Arg-AMC as fluorogenic substrate measured at 1 min interval for 1 hr by fluorometric assay
[18] = target: T5, Urokinase-type plasminogen activator (Homo sapiens, UniProt P00749); assay: Inhibition of human uPA using Tos-Gly-Pro-Arg-AMC as fluorogenic substrate measured at 1 min interval for 1 hr by fluorometric assay
Plasminogen = Plasminogen (Homo sapiens, UniProt P00747); assay: Inhibition of human plasmin using Mes-dArg-Phe-Arg-AMC as fluorogenic substrate measured at 1 min interval for 1 hr by fluorometric assay
Plasma kallikrein = Plasma kallikrein (Homo sapiens, UniProt P03952); assay: Inhibition of human kallikrein using Mes-dArg-Pro-Arg-AMC as fluorogenic substrate measured at 1 min interval for 1 hr by fluorometric assay
[19] = target: T5, Urokinase-type plasminogen activator; assay: Inhibition of human uPA using Tos-Gly-Pro-Arg-AMC as fluorogenic substrate at 5 uM measured at 1 min interval for 1 hr by fluorometric assay relative to control
Plasma [20] = assay: Anticoagulant activity in human platelet-rich plasma assessed as reduction in TF-induced thrombin generation by measuring endogenous thrombin potential at 1 uM preincubated for 15 mins followed by TF addition by Z-Gly-Gly-Arg-AMC substrate based calibrated automated thrombography (reference value: 1203 +/- 44 AU.min/L); type: functional; conditions: 0.25 h; how it was run: as §2
Plasma [21] = assay: Anticoagulant activity in human platelet-rich plasma assessed as reduction in TF-induced thrombin generation by measuring Tmax of clotting time at 1 uM preincubated for 15 mins followed by TF addition by Z-Gly-Gly-Arg-AMC substrate based calibrated automated thrombography (reference value: 8.1 +/- 0.6 min); type: functional, cell-free; how it was run: as §2
Plasma [22] = assay: Anticoagulant activity in human platelet-rich plasma assessed as reduction in TF-induced thrombin generation by measuring half life of clotting time at 1 uM preincubated for 15 mins followed by TF addition by Z-Gly-Gly-Arg-AMC substrate based calibrated automated thrombography (Rvb= 3 +/- 0.5 min); type: functional, cell-free; how it was run: as §2
Plasma [23] = assay: Anticoagulant activity in human platelet-rich plasma assessed as reduction in TF-induced thrombin generation by measuring amplitude of thrombin peak at 1 uM preincubated for 15 mins followed by TF addition by Z-Gly-Gly-Arg-AMC substrate based calibrated automated thrombography (reference value: 63 +/- 3.7 AU/L); type: functional; conditions: 0.25 h; how it was run: as §2
Coagulation factor X [24] = target: T3, Coagulation factor X; assay: Inhibition of human coagulation factor Xa using Boc-Ile-Glu-Gly-Arg-AMC as fluorogenic substrate at 1 uM measured at 1 min interval for 1 hr by fluorometric assay relative to control

T3 sequence (P00742 41-179 limits assumed): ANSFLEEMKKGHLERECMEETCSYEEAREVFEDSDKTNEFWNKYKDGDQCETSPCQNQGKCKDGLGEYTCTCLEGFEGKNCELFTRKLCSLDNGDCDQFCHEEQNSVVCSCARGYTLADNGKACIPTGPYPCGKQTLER
T3 sequence (P00742 235-488 limits assumed): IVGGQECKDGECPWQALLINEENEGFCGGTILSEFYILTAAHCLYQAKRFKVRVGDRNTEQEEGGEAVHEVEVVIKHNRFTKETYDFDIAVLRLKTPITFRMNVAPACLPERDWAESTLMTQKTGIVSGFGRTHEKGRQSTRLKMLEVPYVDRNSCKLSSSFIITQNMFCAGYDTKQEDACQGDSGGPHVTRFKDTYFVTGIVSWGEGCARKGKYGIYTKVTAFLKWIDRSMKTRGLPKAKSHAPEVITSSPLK
Sequence of Plasminogen (P00747 97-580 limits assumed): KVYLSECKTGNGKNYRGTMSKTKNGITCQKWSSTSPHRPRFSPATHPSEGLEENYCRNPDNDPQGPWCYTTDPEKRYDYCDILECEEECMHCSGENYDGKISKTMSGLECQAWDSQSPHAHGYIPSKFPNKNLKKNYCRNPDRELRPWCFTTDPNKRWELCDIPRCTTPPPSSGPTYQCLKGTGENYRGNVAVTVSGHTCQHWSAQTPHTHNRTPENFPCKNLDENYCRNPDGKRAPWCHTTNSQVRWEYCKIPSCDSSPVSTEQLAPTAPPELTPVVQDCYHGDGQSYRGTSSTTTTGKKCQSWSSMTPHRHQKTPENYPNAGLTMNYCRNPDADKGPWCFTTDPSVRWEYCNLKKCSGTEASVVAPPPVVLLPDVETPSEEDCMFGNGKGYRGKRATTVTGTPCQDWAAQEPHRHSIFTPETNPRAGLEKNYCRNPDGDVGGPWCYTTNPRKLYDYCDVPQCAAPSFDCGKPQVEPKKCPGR
Sequence of Plasminogen (P00747 581-810 limits assumed): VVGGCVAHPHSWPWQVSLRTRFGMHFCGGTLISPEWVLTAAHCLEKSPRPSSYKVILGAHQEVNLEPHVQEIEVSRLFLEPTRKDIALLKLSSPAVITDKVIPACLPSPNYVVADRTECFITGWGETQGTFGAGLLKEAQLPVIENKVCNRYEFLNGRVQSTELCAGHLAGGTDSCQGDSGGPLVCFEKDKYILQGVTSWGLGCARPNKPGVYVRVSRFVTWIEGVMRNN
Sequence of Plasma kallikrein (P03952 20-390 limits assumed): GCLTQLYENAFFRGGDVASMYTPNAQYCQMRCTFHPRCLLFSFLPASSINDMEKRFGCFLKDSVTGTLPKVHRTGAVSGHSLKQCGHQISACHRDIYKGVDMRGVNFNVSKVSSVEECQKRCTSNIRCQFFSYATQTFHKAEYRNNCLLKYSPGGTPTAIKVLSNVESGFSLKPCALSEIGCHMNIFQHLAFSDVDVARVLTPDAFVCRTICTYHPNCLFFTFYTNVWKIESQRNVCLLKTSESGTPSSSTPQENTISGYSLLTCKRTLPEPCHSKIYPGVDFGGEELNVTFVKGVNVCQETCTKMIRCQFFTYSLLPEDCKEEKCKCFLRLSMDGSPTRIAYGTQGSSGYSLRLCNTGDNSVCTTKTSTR
Sequence of Plasma kallikrein (P03952 391-638 limits assumed): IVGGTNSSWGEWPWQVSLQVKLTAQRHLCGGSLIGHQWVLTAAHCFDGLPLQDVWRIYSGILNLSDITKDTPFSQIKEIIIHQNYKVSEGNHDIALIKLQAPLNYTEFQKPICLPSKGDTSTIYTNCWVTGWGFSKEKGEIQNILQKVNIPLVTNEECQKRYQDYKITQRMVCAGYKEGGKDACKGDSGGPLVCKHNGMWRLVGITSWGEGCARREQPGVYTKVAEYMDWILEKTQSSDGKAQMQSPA
Sequence of Coagulation factor XI (P03951 19-387 limits assumed): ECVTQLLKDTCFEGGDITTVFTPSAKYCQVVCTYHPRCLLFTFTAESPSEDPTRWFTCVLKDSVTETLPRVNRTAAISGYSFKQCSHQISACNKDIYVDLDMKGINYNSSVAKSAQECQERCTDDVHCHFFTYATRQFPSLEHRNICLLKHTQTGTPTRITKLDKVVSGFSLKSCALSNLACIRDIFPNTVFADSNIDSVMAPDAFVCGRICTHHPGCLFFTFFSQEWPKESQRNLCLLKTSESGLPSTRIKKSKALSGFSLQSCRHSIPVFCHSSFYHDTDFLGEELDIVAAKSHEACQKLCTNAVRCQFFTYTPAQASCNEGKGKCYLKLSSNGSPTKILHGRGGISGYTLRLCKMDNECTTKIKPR
Sequence of Coagulation factor XI (P03951 388-625 limits assumed): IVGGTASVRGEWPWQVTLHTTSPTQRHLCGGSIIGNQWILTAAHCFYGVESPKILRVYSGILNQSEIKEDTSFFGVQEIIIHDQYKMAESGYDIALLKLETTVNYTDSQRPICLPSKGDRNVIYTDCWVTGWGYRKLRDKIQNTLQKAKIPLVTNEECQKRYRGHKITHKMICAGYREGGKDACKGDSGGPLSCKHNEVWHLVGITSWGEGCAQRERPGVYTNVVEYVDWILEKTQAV

SMILES | Activity [1] [Da] | Ratio IC50 (Homo sapiens) | inhibition [4] [%] | Activity (Blood [5]) [%] | Activity (Blood [6]) [%] | IC50 [7] [nM] | IC50 (Coagulation factor X [8]) [nM] | IC50 (Coagulation factor XII) [nM] | inhibition [9] | inhibition (Prothrombin [11]) [%] | inhibition [12] [%] | IC50 (Prothrombin [13]) [nM] | IC50 (Coagulation factor XI) [nM] | IC50 (Plasminogen) [nM] | IC50 (Plasma kallikrein) [nM] | other results
Nc1nc(-c2ccccn2)nn1C(=O)c1ccc(NC(=O)c2ccccc2)cc1 | 223 | > 18 | 89 | 35 | 2 | > 5000 | > 5000 | 109 |  |  |  |  |  |  |  | inhibition (Plasma [2]): inactive; inhibition (Prothrombin [3]): 38%; Activity (HepG2): 13%; Activity (CCF-STTG1): 35%
O=C(NC[C@H]1CN(c2ccc(N3CCOCC3=O)cc2)C(=O)O1)c1ccc(Cl)s1 [RIVAROXABAN] |  |  | -3 | 335 | 1302 | > 5000 |  | > 33000 | inactive |  |  |  |  |  |  | inhibition (Prothrombin [10]): 55%
Nc1nc(-c2ccccn2)nn1C(=O)[C@H]1CCCc2ccccc21 | 158 |  | 96 | 67 | 7 | > 5000 | > 5000 | 134 |  | 6 | 70 | 421 |  |  |  | 
Cc1ccc(C(=O)n2nc(-c3ccccn3)nc2N)cc1C |  |  | 92 | 227 | 48 | > 5000 | > 5000 | 91 |  |  |  | 57 | > 5000 | 25800 | > 5000 | Activity (Plasma [14]): 370 AU.min/L; Tmax (Plasma [15]): 8.8 min; T1/2 (Plasma [16]): 3.8 min; Activity (Plasma [17]): 16.9 AU/L; IC50 [18]: 2940 nM
Nc1nc(-c2ccccn2)nn1C(=O)Cc1ccccc1I |  | 29 | 89 | 92 | 6 |  | > 5000 | 62 |  | 2 | 47 | 1820 | > 5000 | > 5000 | > 5000 | inhibition [19]: 41%
Cn1c(CNc2ccc(C(=N)N)cc2)nc2cc(C(=O)N(CCC(=O)O)c3ccccn3)ccc21 [DABIGATRAN] |  |  | -1 | 252 |  |  |  |  | inactive |  |  |  |  |  |  | Activity (Plasma [20]): 678 AU.min/L; Tmax (Plasma [21]): 25.5 min; T1/2 (Plasma [22]): 15.2 min; Activity (Plasma [23]): 72.4 AU/L; inhibition (Coagulation factor X [24]): 34%; Ki [7]: 50 nM
